Source: ChEMBL document CHEMBL1144664, “Design, synthesis, and SAR of new pyrrole-oxindole progesterone receptor modulators leading to 5-(7-fluoro-3,3-dimethyl-2-oxo-2,3-dihydro-1H-indol-5-yl)-1-methyl-1H-pyrrole-2-carbonitrile (WAY-255348)” (J Med Chem, 2008)

Key:
Progesterone receptor [1] = biological target: T1, Progesterone receptor (Homo sapiens, UniProt P06401); assay: Agonist activity at human PR expressed in human T47D cells assessed as stimulation of alkaline phosphatase; format: functional, cell-based
T1 sequence (P06401 whole entry): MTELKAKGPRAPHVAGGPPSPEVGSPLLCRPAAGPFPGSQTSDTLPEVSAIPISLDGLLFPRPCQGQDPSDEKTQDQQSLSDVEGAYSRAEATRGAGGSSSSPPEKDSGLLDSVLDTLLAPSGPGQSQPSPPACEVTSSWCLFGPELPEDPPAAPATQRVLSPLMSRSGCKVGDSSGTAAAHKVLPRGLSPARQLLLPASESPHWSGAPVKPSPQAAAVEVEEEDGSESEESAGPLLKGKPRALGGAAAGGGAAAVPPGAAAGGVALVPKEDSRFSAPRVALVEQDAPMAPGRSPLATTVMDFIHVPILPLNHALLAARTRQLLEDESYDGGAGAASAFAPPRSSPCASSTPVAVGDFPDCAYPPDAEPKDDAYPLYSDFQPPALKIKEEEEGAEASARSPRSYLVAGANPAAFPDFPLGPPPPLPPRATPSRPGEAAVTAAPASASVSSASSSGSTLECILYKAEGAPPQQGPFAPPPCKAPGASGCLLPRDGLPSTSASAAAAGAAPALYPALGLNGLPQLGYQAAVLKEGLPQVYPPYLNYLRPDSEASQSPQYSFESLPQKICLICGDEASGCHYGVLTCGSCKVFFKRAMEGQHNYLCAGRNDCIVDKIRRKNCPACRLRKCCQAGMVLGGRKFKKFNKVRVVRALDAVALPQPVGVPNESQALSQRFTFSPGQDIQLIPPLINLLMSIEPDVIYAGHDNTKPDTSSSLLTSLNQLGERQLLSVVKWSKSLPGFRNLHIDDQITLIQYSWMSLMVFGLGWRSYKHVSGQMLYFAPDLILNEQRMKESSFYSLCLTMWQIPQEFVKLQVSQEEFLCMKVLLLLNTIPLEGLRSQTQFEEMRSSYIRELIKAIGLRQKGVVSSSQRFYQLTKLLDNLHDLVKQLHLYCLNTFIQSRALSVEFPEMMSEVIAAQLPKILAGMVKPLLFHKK
Procedure, shortened: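 Cell-based agonist-mode assay in T47D cells, without progesterone. Cells were suspended in DMEM/F12 with 5% charcoal-stripped FBS, then incubated with compound for 24 h at 37 °C in 5% CO2. Cells were lysed in 0.1 M Tris-HCl pH 9.8 with 0.2% Triton, and 4 mM p-nitrophenyl phosphate was added. OD405 was read every 5 min for 30 min. EC50 comes from dose-response analysis and is the mean of at least duplicates.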

Progesterone receptor [2] = biological target: T1, Progesterone receptor; assay: Displacement of [3H]R5020 from human PR in human T47D cells by whole cell assay; format: cell-based
[3] = Stability in rat liver microsome assessed as half life; format: ADME; conditions: liver microsomes
Procedure, shortened: (§1)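 Female rat, cynomolgus monkey and human liver microsome stability; half-life (min) reported.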

[4] = Stability in cynomolgus monkey liver microsome assessed as half life; format: ADME, Macaca fascicularis; conditions: liver microsomes; procedure, shortened: as §1
Progesterone receptor [5] = biological target: T1, Progesterone receptor; assay: Antagonist activity at human PR expressed in human T47D cells assessed as inhibition of progesterone induced alkaline phosphatase; format: functional, cell-based
[6] = Stability in human liver microsome assessed as half life; format: ADME; conditions: liver microsomes; procedure, shortened: as §1
Cynomolgus monkey = assay: Induction of early menses in cynomolgus monkey at 5 mg/kg, po; format: organism-based, Macaca fascicularis; design: dose 5 mg/kg, route oral; conditions: in vivo
Rattus norvegicus = organism: Rattus norvegicus; assay: Antagonist activity in rat uterus assessed as progesterone-induced decidualization response in stromal cells; format: functional
Procedure, shortened: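 Female rat decidualization model: compound given orally in 0.5% methyl cellulose/2% Tween 80 to antagonize the progesterone-induced decidual response of uterine stromal cells. ED50 reported.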

[7] = Plasma clearance in cynomolgus monkey at […], iv; format: ADME, organism-based, Macaca fascicularis; design: dose 0.25 mg/kg, route intravenous
[8] = Plasma clearance in Sprague-Dawley rat at 0.5 mg/kg, iv; format: ADME, organism-based; design: dose 0.5 mg/kg, route intravenous
Procedure, shortened: (§2)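 Female Sprague–Dawley rats dosed as 1-in-4 cassette or discrete studies. iv in DMSO/PEG200 20:80; po in aqueous 2% Tween 80/0.5% methyl cellulose. Parameters reported: C0, Cmax, t1/2, plasma clearance, Vss, AUC0-inf and %F.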

[9] = Volume of distribution at steady state in Sprague-Dawley rat at 0.5 mg/kg, iv; format: ADME, organism-based; design: dose 0.5 mg/kg, route intravenous; conditions: in vivo, read-out: Vdss; procedure, shortened: as §2
[10] = Drug level in Sprague-Dawley rat at 0.5 mg/kg, iv; format: ADME, organism-based; design: dose 0.5 mg/kg, route intravenous; conditions: in vivo; procedure, shortened: as §2
[11] = AUC (0 to infinity) in Sprague-Dawley rat at 0.5 mg/kg, iv; format: ADME, organism-based; design: time infinity, dose 0.5 mg/kg, route intravenous; conditions: plasma
[12] = Half life in Sprague-Dawley rat at 0.5 mg/kg, iv; format: ADME, organism-based; design: dose 0.5 mg/kg, route intravenous; conditions: in vivo; procedure, shortened: as §2
[13] = Volume of distribution at steady state in cynomolgus monkey at […], iv; format: ADME, organism-based, Macaca fascicularis; design: dose 0.25 mg/kg, route intravenous; conditions: in vivo, read-out: Vdss
[14] = Drug level in cynomolgus monkey at […], iv; format: ADME, organism-based, Macaca fascicularis; design: dose 0.25 mg/kg, route intravenous; conditions: in vivo

Compound Cn1c(C#N)ccc1-c1ccc2c(c1)C1(CCCCC1)C(=O)N2 has an EC50 (Progesterone receptor [1]) of 2.3 nM and an IC50 (Progesterone receptor [2]) of 3.3 nM.

In the case of Cn1c(C#N)ccc1-c1ccc2c(c1)CC(=O)N2, the half-life [3] is reported as > 30 min, the half-life [4] is reported as > 30 min and the IC50 (Progesterone receptor [5]) is reported as 20 nM. For the same compound, the IC50 (Progesterone receptor [2]) was 80 nM and the half-life [6] was > 30 min.

Work on CC#C[C@]1(O)CC[C@H]2[C@@H]3CCC4=CC(=O)CCC4=C3[C@@H](c3ccc(N(C)C)cc3)C[C@@]21C [MIFEPRISTONE] yielded an Activity (Cynomolgus monkey) of 60% and an ED50 (Rattus norvegicus) of 0.7 mg/kg.

For CN1C(=O)C(C)(C)c2cc(-c3ccc(C#N)n3C)cc(F)c21, the IC50 (Progesterone receptor [5]) was 15 nM.

Work on CCCN1C(=O)C(C)(C)c2cc(-c3ccc(C#N)n3C)cc(F)c21 yielded an IC50 (Progesterone receptor [5]) of 27 nM.

CCC1(CC)C(=O)Nc2ccc(-c3ccc(C#N)n3C)cc21 gave a half-life [3] of 10 min, a half-life [4] of 15 min and an IC50 (Progesterone receptor [2]) of 36 nM. For the same compound, the half-life [6] was > 30 min.

With Cn1c(C#N)ccc1-c1cc2c(cc1F)NC(=O)C2(C)C the half-life [3] was 30 min and the IC50 (Progesterone receptor [5]) was 20.3 nM.

With Cn1c(C#N)ccc1-c1cc(F)c2c(c1)C1(CCCC1)C(=O)N2 the EC50 (Progesterone receptor [1]) was 3000 nM and the IC50 (Progesterone receptor [2]) was 14.7 nM.

With C=C1CCO[C@]12CC[C@H]1[C@@H]3CCC4=CC(=O)CCC4=C3[C@@H](c3ccc(C(C)=O)cc3)C[C@@]12C the Activity (Cynomolgus monkey) was 50%.

Cn1c(C#N)ccc1-c1cc(F)c2c(c1)C1(CCCCC1)C(=O)N2 gave an EC50 (Progesterone receptor [1]) of 1.3 nM and an IC50 (Progesterone receptor [2]) of 3.6 nM.

With CC(=O)OCN1C(=O)C(C)(C)c2cc(-c3ccc(C#N)n3C)cc(F)c21 the IC50 (Progesterone receptor [5]) was 48 nM.

With Cn1c(C#N)ccc1-c1ccc2c(c1)C(C)(C)OC(=S)N2 [TANAPROGET] the EC50 (Progesterone receptor [1]) was 0.15 nM and the IC50 (Progesterone receptor [2]) was 0.5 nM.

Work on Cn1c(C#N)ccc1-c1ccc2c(c1)C(C)(C)C(=O)N2 yielded a half-life [3] of 6 min, a clearance [7] of 12 mL/min/kg and a clearance [8] of 9 mL/min/kg. The half-life [4] was 13 min, the Activity (Cynomolgus monkey) was 0% and the Vd [9] was 2.2 L/kg. The C0 [10] was 288 ng/mL, the AUC(0-inf) [11] was 937 ng·h/mL and the half-life [12] was 180 min. The IC50 (Progesterone receptor [2]) was 22 nM, the Vd [13] was 1.6 L/kg and the half-life [6] was > 30 min. For the same compound, the C0 [14] was 241 ng/mL.

With CCN1C(=O)C(C)(C)c2cc(-c3ccc(C#N)n3C)cc(F)c21 the IC50 (Progesterone receptor [5]) was 29 nM.

Work on N#Cc1ccc(-c2ccc3c(c2)CC(=O)N3)[nH]1 yielded an IC50 (Progesterone receptor [5]) of 300 nM.

Cn1c(C#N)ccc1-c1ccc2c(c1)C(C)(C)OC(=O)N2 gave an IC50 (Progesterone receptor [2]) of 4.9 nM.

Cn1c(C#N)ccc1-c1ccc2c(c1F)C(C)(C)C(=O)N2 showed a half-life [3] of 2 min, an IC50 (Progesterone receptor [5]) of 5.9 nM and an IC50 (Progesterone receptor [2]) of 5.5 nM.

For Cn1c(C#N)ccc1-c1ccc2c(c1)C1(CCCC1)C(=O)N2, the EC50 (Progesterone receptor [1]) was 300 nM and the IC50 (Progesterone receptor [2]) was 8.1 nM.
